# The list is not random: actives were taken first. Their share in the collection is about 3%.
# Wnt bcat act = activators of Wnt/beta-catenin signaling | activation, % at 9.35 µM | AID 743398 | hit rate 1.2% among 300,000 | Wnt/beta-catenin reporter cell assay, activator, plate reader; in the data active = activation above about 30%, passing the limit was not always enough; inconclusive = no clear call, values can overlap the other calls;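 also: 0% = neutral control wells and 100% = positive control wells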
# CASP6 VEID inh = caspase-6 (human) enzyme inhibition; purified caspase-6, Z-VEID-R110 cleavage fluorescence; P55212; hit rate 0.53% among 350,000; inhibition, % at 12.5 µM; AID 686996;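 active = mean inhibition across replicates at least about 35%, with every replicate also reaching that limit, limit read from the data; inconclusive = only one of the two criteria met; inactive = neither criterion met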;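 also: 0% = median of neutral control wells and 100% = no fluorescence left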
# MITF act = increases MITF-driven TRPM1 promoter luciferase signal; SK-MEL-5 TRPM1-promoter luciferase, 24 h; % of positive control, neutral wells = 0; activation, % at 12.5 µM; hit rate 0.75% among 300,000;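 active = mean activation of at least 80% with every replicate also reaching 80%; inconclusive = mean reaches 80% but some replicate falls short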;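 also: 0% = neutral control wells and 100% = parthenolide positive control wells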
# XiGFP reactiv = activators of X-chromosome reactivation in mouse fibroblasts | activation, % at 7.58 µM | AID 743238 | hit rate 0.055% among 360,000 | XiGFP mouse fibroblasts, % GFP-positive cells imaging, 3 d; cells co-treated with 5-aza-dC sensitizer; scaled so ellipticine positive control = 100%;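 active = mean normalized replicate activation at least 10% and every replicate at or above 10%; inconclusive = only one of the two criteria met; inactive = mean below 10% and not all replicates reach 10%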;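 also: 0% = median of on-plate neutral control wells and 100% = ellipticine 6 µM median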
#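 System: XiGFP fibroblasts, SV40-immortalized. Medium: DMEM plus 5-aza-dC sensitizer. Doses: single point. Timing: 3 d treatment, 15 min room-temperature fixation. Control set: ellipticine 6 µM.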
# NSD2 HMT inh = NSD2 (human) methyltransferase inhibition; NSD2 peptide methylation, AlphaScreen, 120 min; inhibition, % at 12.5 µM; hit rate 0.54% among 310,000; AID 743445; in the data active = inhibition above about 50%
# esBAF inh = SWI/SNF esBAF complex inhibition | mouse ES cells, Bmi1-luciferase knock-in reporter, 24 h; 100% = twice the neutral-well signal | reporter increase, % at 12.5 µM | hit rate 2% among 350,000; in the data active = activation above about 40%; inconclusive = no clear call, values can overlap the other calls;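 also: 0% = median of the plate's neutral control wells and 100% = double that signal; a rise in the Bmi1 reporter signal indicates esBAF inhibition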
# Active calls of the source: *; u = inconclusive; x = not tested or not shown.
SMILES,Wnt bcat act,CASP6 VEID inh,MITF act,XiGFP reactiv,NSD2 HMT inh,esBAF inh
Cc1ccc(OCCNC(=O)C2CC(=O)N(Cc3ccccc3)C2)cc1 (stereo not drawn),1,-62,-3,0,-3,-2
COC(=O)CC(NC(=O)C1CC1)c1ccc2c(c1)OCO2 (stereo not drawn),-1,-5,-11,0,-9,x
Fc1ccc(N2C(=S)SC(=Nc3ccccc3)C2=Nc2ccccc2)cc1,58*,0,68,0,2,x
C[C@@H]1CN([C@@H](C)CO)C(=O)c2ccccc2-c2ccccc2CO[C@@H]1CN(C)S(=O)(=O)c1cn(C)cn1,x,x,x,0,x,x
Cc1ccc(S(=O)(=O)N(C)C[C@@H]2Oc3c(NC(=O)Nc4cccc5ccccc45)cccc3C(=O)N([C@@H](C)CO)C[C@H]2C)cc1,x,-1,x,0,x,9
Cc1ccsc1/C=N/Nc1ncc(Cl)cc1Cl,4,x,x,x,1,55*
Oc1cc(-c2ccncc2)cc2cccnc12,3,x,x,0,x,-80
O=C(COc1ccc(Cl)cc1Cl)Nc1ccc(Cl)cn1,13,0,96*,x,x,-7
CC(=O)Nc1sc(C)c(C)c1C(=O)OCCOc1ccccc1,11,1,52,0,-6,55*
COc1ccc(C#Cc2cccc(-c3nc(C(=O)N4CCN(Cc5ccccc5)CC4)cc4c3[C@H](CCO)N(S(=O)C(C)(C)C)C4)c2)cc1OC (stereo partly drawn),x,x,x,0,x,x
CN(CC(=O)Nc1ccc(F)cc1)C(=O)C1Cc2ccccc2CN1S(C)(=O)=O (stereo not drawn),0,6,-6,0,-1,1
C[C@@H]1CCCCO[C@H](CN(C)S(=O)(=O)c2ccc(Cl)cc2)[C@H](C)CN([C@H](C)CO)C(=O)c2cc(N(C)C)ccc2O1,x,-1,x,-1,x,-2
Nc1c(C(=O)c2ccccc2)oc2ccc(Br)cc12,11,x,62,x,-1,72*
O=C(c1ccccc1C(=O)N1CCN(c2ccc(F)cc2)CC1)N1CCN(c2ccc(F)cc2)CC1,x,x,x,x,4,5
COc1ccc(-c2nc(-c3ccccc3OC)no2)cc1OC,x,x,x,x,2,55*
O=C(N[C@@H]1CC[C@@H](CCNC(=O)C2CCCCC2)O[C@H]1CO)c1ccncc1,x,-3,x,0,x,0
O=C(COC(=O)c1ccc(N2CCCC2=O)cc1)Nc1ccccc1,2,3,5,0,-1,-5
Nc1cc(Cl)ccc1N1C(=O)CCC1=O,1,1,-3,0,32,0
CO[C@@H](CN(C)C(=O)c1ccc2c(c1)OCO2)[C@@H](C)CN([C@H](C)CO)S(=O)(=O)c1ccc(C)cc1,x,1,x,0,x,-5
O=C(N[C@@H]1CC[C@@H](CCNS(=O)(=O)c2ccccc2)O[C@H]1CO)c1cccc(F)c1,x,2,x,0,x,-6
O=C(CSc1nnc(-c2cccc(Br)c2)o1)N1CCNC1=O,-1,1,88*,0,0,62*
CC1OC(CC(=O)O)CC2=C1C(=O)c1c(O)cccc1C2=O (stereo not drawn),-6,93*,x,4,95*,x
COc1ccc(-c2ccn(-c3cccc(F)n3)n2)cc1,8,-2,26,0,-1,54*
CC1CCN(C(=O)COC(=O)c2cccs2)CC1,-3,-2,41,0,-5,65*
Cc1ccc(C(=O)OCC(=O)N2CCc3ccccc32)cc1,23,x,108*,x,-1,u
CCC(=O)N(Cc1ccco1)Cc1cc2cccc(C)c2n2nnnc12,46*,2,-2,0,2,x
C[C@H](CO)N1C[C@H](C)[C@@H](CN(C)C(=O)CCCN(C)C)OCCCC[C@H](C)Oc2ccc(NC(=O)CCCN(C)C)cc2C1=O,x,1,x,0,x,-5
Cn1c(SCc2cccc(F)c2)nnc1-c1cnccn1,10,1,x,0,-2,9
Cc1nc2cc(C(=O)O)ccc2s1,x,x,62,x,24,73*
COc1cc(/C=C/C(=O)c2ccc([N+](=O)[O-])o2)ccc1O,-13,9,-85,21*,x,-65

# Screening data deposited in PubChem by Broad Institute.
